Reference: ChEMBL document CHEMBL4765399, “Design, synthesis, and biological evaluation of 5-((8-methoxy-2-methylquinolin-4-yl)amino)-1H-indole-2-carbohydrazide derivatives as novel Nur77 modulators” (Eur J Med Chem, 2020)
Calls of active or inactive are those of the source. The rule behind the calls is not given here.

What was measured:
HepG2 [1] = test: Upregulation of Nur77 expression in human HepG2 cells at 2 uM incubated for 6 hrs by Western blot analysis; format: functional, cell-based
Method in brief: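 HepG2, QGY-7703 and SMMC-7721 cells treated with the indicated concentrations for 6 h. HepG2 also given 2.0 µM over a time course. Lysis in RIPA with protease and phosphatase inhibitors; 40-80 µg protein by SDS-PAGE, nitrocellulose transfer. Membranes blocked with 5% milk, primary antibody overnight, HRP secondary, chemiluminescence. GAPDH as loading control.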

[2] = target: T1, Nuclear receptor subfamily 4immunitygroup A member 1 (Homo sapiens, UniProt P22736); test: Modulation of Nur77 in human HepG2 cells assessed as induction of Nur77 translocation into cytoplasm from nucleus at 2 uM incubated for 6 hrs by DAPI staining based immunofluorescence assay; format: cell-based; settings: filed as modulator
T1 sequence (P22736 whole entry): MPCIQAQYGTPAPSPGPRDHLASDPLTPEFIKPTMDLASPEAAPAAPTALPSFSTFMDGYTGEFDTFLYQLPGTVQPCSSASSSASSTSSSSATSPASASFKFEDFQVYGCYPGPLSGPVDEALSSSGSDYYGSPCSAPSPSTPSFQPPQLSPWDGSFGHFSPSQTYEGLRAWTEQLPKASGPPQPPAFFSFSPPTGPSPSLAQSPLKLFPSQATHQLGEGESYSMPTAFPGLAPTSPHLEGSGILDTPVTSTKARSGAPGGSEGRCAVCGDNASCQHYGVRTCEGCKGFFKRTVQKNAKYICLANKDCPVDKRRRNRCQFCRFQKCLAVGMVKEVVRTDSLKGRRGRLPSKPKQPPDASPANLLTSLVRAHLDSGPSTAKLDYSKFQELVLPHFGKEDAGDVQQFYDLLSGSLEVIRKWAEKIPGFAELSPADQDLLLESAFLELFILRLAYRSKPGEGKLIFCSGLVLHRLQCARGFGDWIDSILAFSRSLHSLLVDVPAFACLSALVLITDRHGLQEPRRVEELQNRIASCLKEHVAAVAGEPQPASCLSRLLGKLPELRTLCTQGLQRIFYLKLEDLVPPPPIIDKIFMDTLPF
Method in brief: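 HepG2 exposed to 2.0 µM for set times, fixed (4% paraformaldehyde), permeabilised (0.1% Triton X-100), BSA-blocked, incubated 1 h with anti-Nur77 (1:500) then FITC or Cy3 anti-rabbit IgG; nuclei DAPI-stained; confocal imaging.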

[3] = target: T1, Nuclear receptor subfamily 4immunitygroup A member 1; test: Modulation of Nur77 in human HepG2 cells assessed as induction of mitochondrial translocation at 2 uM incubated for 6 hrs by Mito-tracker based confocal microscopy; settings: Mitochondria, filed as modulator
Method in brief: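 HepG2 cells given 2.0 µM for 6 h, then stained with anti-Nur77 antibody plus Mito-tracker. Cells fixed in 4% paraformaldehyde for 20 min, permeabilized with 0.1% Triton X-100, blocked with 5% BSA. Anti-Nur77 (1:500) for 1 h, then FITC- or Cy3-conjugated anti-rabbit IgG for 1 h. Imaged by confocal microscopy.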

SMMC-7721 [4] = test: Antiproliferative activity against human SMMC-7721 cells assessed as reduction in cell viability at 2 uM by MTT assay; format: functional, cell-based; settings: time 12-48 hrs, TDE = time-dependent effect
Method in brief: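 Cells treated with 2.0 µM over a time course; viability read by MTT. HepG2, SMMC-7721 kept in DMEM, QGY-7703 in RPMI 1640, with 10% FBS at 37 °C and 5% CO2.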

HepG2 [5] = test: Induction of autophagy in Nur77 knockout human HepG2 cells assessed as increase in LC3-II expression at 2 uM measured after 6 to 12 hrs by Western blot analysis; format: functional, cell-based; settings: time 6-12 hrs
Method in brief: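 Scrambled-control and shNur77 HepG2 given DMSO or 2.0 µM for 6 or 12 h; immunoblotting of RIPA lysates for LC3, Beclin1 and Nur77 after SDS-PAGE and nitrocellulose transfer, chemiluminescent detection.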

HepG2 [6] = test: Induction of autophagy in Nur77 knockout human HepG2 cells assessed as increase in GFP-LC3 puncta formation at 2 uM after 6 hrs by fluorescence microscopic method; format: functional, cell-based
Method in brief: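 HepG2, or HepG2 and shNur77 HepG2, transfected with GFP-LC3, then given vehicle or 2.0 µM for 6 h; GFP-LC3 puncta visualised by fluorescence microscopy alongside phase-contrast images.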

HepG2 [7] = test: Induction of endoplasmic reticulum stress in human HepG2 cells assessed as increase in bip protein expression incubated for 12 hrs by Western blot analysis; format: functional, cell-based; settings: dose 0.5-2 µM
Method in brief: (§1)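 HepG2, QGY-7703 and SMMC-7721 treated with graded concentrations for 12 h. Lysed in RIPA with inhibitors; 40-80 µg protein separated by SDS-PAGE, blotted to nitrocellulose, blocked 1 h in 5% milk, primary antibodies overnight (LC3, Beclin1, Bip, CHOP, TRB3), HRP secondaries, chemiluminescence.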

SMMC-7721 [8] = test: Induction of endoplasmic reticulum stress in human SMMC-7721 cells assessed as increase in bip protein expression incubated for 12 hrs by Western blot analysis; format: functional, cell-based; settings: dose 0.5-2 µM; method in brief: as §1
SMMC-7721 [9] = test: Induction of endoplasmic reticulum stress in human SMMC-7721 cells assessed as increase in TRB3 protein expression incubated for 12 hrs by Western blot analysis; format: functional, cell-based; settings: dose 0.5-2 µM; method in brief: as §1
HepG2 [10] = test: Induction of apoptosis in human HepG2 cells assessed as cleaved PARP expression at 2 uM pretreated with autophagy inhibitor, 3-methyladenine for 2 hrs followed by incubation with compound for 12 hrs by Western blot analysis; format: functional, cell-based
Method in brief: (§2)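 HepG2 cells grown to confluence were pretreated 2 h with 2 mM 3-MA (autophagy inhibitor) or 2 mM 4-PBA (ER stress inhibitor), then exposed to compound for 12 h. Proteins (40–80 µg, RIPA lysate) were resolved by SDS-PAGE and blotted for PARP, cleaved caspase-3/-9, Bcl-2 and Bax, with chemiluminescent detection.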

HepG2 [11] = test: Induction of apoptosis in human HepG2 cells assessed as cleaved caspase-9 expression at 2 uM pretreated with autophagy inhibitor, 3-methyladenine for 2 hrs followed by incubation with compound for 12 hrs by Western blot analysis; format: functional, cell-based; method in brief: as §2
HepG2 [12] = test: Antitumor activity against human HepG2 cells xenografted in BALB/c mouse assessed as induction of ER stress by measuring increase in TRB3 level in tumor tissue at 10 to 20 mg/kg/day, ip administered for 15 days by immunohistochemical analysis; format: functional, organism-based; settings: dose 10-20 mg/kg/day, time 15.0 day
Method in brief: (§3)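 HepG2 cells (5×10^6) injected subcutaneously into flanks of 4-week-old male Balb/c nude mice. At about 100 mm³, 15 mice were randomized to vehicle, 10 or 20 mg/kg i.p. once daily for 15 days. Tumors were then excised for immunostaining of paraffin sections (5 μm) or for western blot.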

HepG2 [13] = test: Antitumor activity against human HepG2 cells xenografted in BALB/c mouse assessed as induction of ER stress by measuring increase in bip level in tumor tissue at 10 to 20 mg/kg/day, ip administered for 15 days by immunohistochemical analysis; format: functional, organism-based; settings: dose 10-20 mg/kg/day, time 15.0 day; method in brief: as §3
HepG2 [14] = test: Induction of apoptosis in human HepG2 cells transfected with shRNA assessed as necrotic cells at 2 uM incubated for 12 hrs by Annexin V-FITC/PI staining based flow cytometry (reference value: 0.15%); format: functional
HepG2 [15] = test: Antitumor activity against human HepG2 cells xenografted in BALB/c mouse assessed as sparser and vacuolated cells in tumor tissue at 10 to 20 mg/kg/day, ip for 15 days by hematoxylin and eosin staining based microscopic analysis; format: functional, organism-based; settings: dose 10-20 mg/kg/day, time 15.0 day
Method in brief: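 H&E staining of 4% paraformaldehyde-fixed, paraffin-embedded 5 μm tumor slices from the HepG2 flank xenograft (male Balb/c nude mice, 10 or 20 mg/kg i.p. daily for 15 days, versus vehicle). Examined by light microscopy at 200, 400 and 1000×.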

HepG2 [16] = test: Antitumor activity against human HepG2 cells xenografted in BALB/c mouse assessed as induction of autophagy by measuring increase in LC3-II level in tumor tissue at 10 to 20 mg/kg/day, ip administered for 15 days by western blot analysis; format: functional, organism-based; settings: dose 10-20 mg/kg/day, time 15.0 day; method in brief: as §3
HepG2 [17] = test: Antitumor activity against human HepG2 cells xenografted in BALB/c mouse assessed as induction of ER stress by measuring increase in TRB3 level in tumor tissue at 10 to 20 mg/kg/day, ip administered for 15 days by western blot analysis; format: functional, organism-based; settings: dose 10-20 mg/kg/day, time 15.0 day; method in brief: as §3

Activity [2]: Active
Activity [3]: Active
SMILES: COc1cccc2c(Nc3ccc4[nH]c(C(=O)N/N=C/c5ccc(SC)cc5)cc4c3)cc(C)nc12
Activity (HepG2 [1]): Active
Activity (SMMC-7721 [4]): Tde
Activity (HepG2 [5]): inactive
Activity (HepG2 [6]): inactive
Activity (HepG2 [7]): Dose-dependent effect
Activity (SMMC-7721 [8]): Dose-dependent effect
Activity (SMMC-7721 [9]): Dose-dependent effect
Activity (HepG2 [10]): inactive
Activity (HepG2 [11]): inactive
Activity (HepG2 [12]): Active
Activity (HepG2 [13]): Active
Activity (HepG2 [14]): 0.16%
Activity (HepG2 [15]): Active
Activity (HepG2 [16]): Active
Activity (HepG2 [17]): Active
